# Assay results as given in ChEMBL document CHEMBL1821703, “Anthraquinone derivatives induce G2/M cell cycle arrest and apoptosis in NTUB1 cells” (Bioorg Med Chem, 2011).
# Activity calls are given as the source filed them. The calls are words filed in the database; no cut-off is given here.
# Legend:
# PC-3 [1] = assay: Cytotoxicity against human PC3 cells after 72 hrs by MTT assay; format: functional; settings: PC-3, 72 h, read-out: ED50 (the source's name)
# Summary of the method: (§1)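 Cells seeded at 1000/well (NTUB1, PC3) or 5000/well (SV-HUC1), incubated overnight at 37 °C, then exposed to graded concentrations for 72 h. Compounds were made up in DMSO and diluted in medium to 0.1% DMSO. MTT (2 mg/mL in PBS) added for 3 h, formazan dissolved in DMSO, absorbance read at 540 nm. Viability expressed as % of control; IC50 by median-effect analysis.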
# [2] = Cytotoxicity against human NTUB1 cells after 72 hrs by MTT assay; format: functional; settings: NTUB1, 72 h, read-out: ED50 (the source's name); summary of the method: as §1
# [3] = Cytotoxicity against human NTUB1 cells at >50 uM after 72 hrs by MTT assay; format: functional; summary of the method: as §1
# PC-3 [4] = assay: Cytotoxicity against human PC3 cells at >50 uM after 72 hrs by MTT assay; format: functional; summary of the method: as §1
# NTUB1 [5] = assay: Induction of ROS production in human NTUB1 cells using H2DCFDA staining at 1 mM after 24 hrs by flow cytometry analysis; format: functional, cell-based
# Summary of the method: (§2)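 NTUB1 cells treated 24 h with compounds, 20 µM cisplatin or 1 mM NAC. 10 µM H₂DCFDA added 30 min before harvest. Cells trypsinized, washed with PBS, and DCF green fluorescence read at once by FACScan flow cytometry through a 525-nm band-pass filter. Increase expressed with control set at 0%; three independent experiments.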
# [6] = Cytotoxicity against human NTUB1 cells assessed as cell viability at 1 mM after 72 hrs by MTT assay relative to control; format: functional; settings: NTUB1, 72 h, read-out: Activity
# Summary of the method: (§3)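 NTUB1 cells seeded at 1000/well, incubated overnight, then exposed 72 h to 1 mM NAC alone or to compound with NAC. MTT added for 3 h, formazan dissolved in DMSO, absorbance read at 540 nm. Viability expressed relative to untreated control; mean ± SD (n = 3) from one experiment in triplicate.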
# PC-3 [7] = assay: Cytotoxicity against human PC3 cells at >30 uM after 72 hrs by MTT assay; format: functional; summary of the method: as §1
# NTUB1 [8] = assay: Induction of ROS production in human NTUB1 cells using H2DCFDA staining after 24 hrs by flow cytometry analysis; format: functional, cell-based; summary of the method: as §2
# [9] = Cytotoxicity against human NTUB1 cells assessed as cell viability at 10 uM after 72 hrs by MTT assay relative to control; format: functional; settings: NTUB1, 72 h, read-out: Activity; summary of the method: as §1
# NTUB1 [10] = assay: Induction of up-regulation p21 expression in human NTUB1 cells at 20 uM after 24 hrs by Western blot analysis; format: functional, cell-based
# Summary of the method: (§4)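 NTUB1 cells exposed 24 h, trypsinized, and resuspended in PBS. Lysed by boiling twice for 10 min in 2× sample buffer, separated by SDS–PAGE, and semi-dry blotted to nitrocellulose. Membranes blocked in 5% skimmed milk in TBST, probed with primary antibodies overnight at 4 °C, then secondary antibody 1 h at room temperature. ECL chemiluminescence detection; GAPDH as internal control.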
# NTUB1 [11] = assay: Induction of up-regulation p21 expression in human NTUB1 cells at 10 uM after 24 hrs by Western blot analysis; format: functional, cell-based; summary of the method: as §4
# NTUB1 [12] = assay: Induction of morphological changes in human NTUB1 cells assessed as increase of tetraploid DNA level using DAPI staining at 20 uM after 24 hrs by immunofluorescence microscopic analysis; format: functional, cell-based
# Summary of the method: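 3 × 10⁵ NTUB1 cells per 6-cm dish treated 24 h. Fixed in 2% formaldehyde/PBS for 20 min, then cold methanol (−20 °C) for 3 min. Stained with DAPI 1 h at room temperature in the dark and examined by fluorescence microscopy.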
# [13] = Cytotoxicity against human NTUB1 cells assessed as cell viability at 20 uM after 72 hrs by MTT assay relative to control in presence of 1 mM of NAC; format: functional; summary of the method: as §3
# NTUB1 [14] = assay: Induction of down-regulation cyclin B1 expression in human NTUB1 cells at 10 uM after 24 hrs by Western blot analysis; format: functional, cell-based; summary of the method: as §4
# [15] = Cell cycle arrest in human NTUB1 cells assessed as accumulation at S phase at 10 uM after 24 hrs using propidium iodide staining by flow cytometry analysis (reference value: 22.61%); format: functional, cell-based
# Summary of the method: (§5)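 3 × 10⁵ NTUB1 cells per 6-cm dish, treated 24 h (medium-only control). Cells then stained with 50 µg/mL propidium iodide plus 50 µg/mL RNase A in PBS, 30 min at room temperature. DNA content read by FACScan flow cytometry; sub-G1 content taken as apoptosis. Values are mean ± SD of four independent experiments.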
# [16] = Cell cycle arrest in human NTUB1 cells assessed as accumulation at S phase at 20 uM after 24 hrs using propidium iodide staining by flow cytometry analysis (reference value: 22.61%); format: functional, cell-based; summary of the method: as §5
# [17] = Decrease of Bax protein expression in human NTUB1 cells at 10 to 20 uM after 24 hrs by Western blot analysis; format: functional, cell-based; summary of the method: as §4
# [18] = Cell cycle arrest in human NTUB1 cells assessed as accumulation at sub-G1 phase at 20 uM after 24 hrs using propidium iodide staining by flow cytometry analysis (reference value: 1.96%); format: functional, cell-based; summary of the method: as §5
# [19] = Cell cycle arrest in human NTUB1 cells assessed as accumulation at G2/M phase at 20 uM after 24 hrs using propidium iodide staining by flow cytometry analysis (reference value: 18.61%); format: functional, cell-based; summary of the method: as §5
# [20] = Cell cycle arrest in human NTUB1 cells assessed as accumulation at G1 phase at 20 uM after 24 hrs using propidium iodide staining by flow cytometry analysis (reference value: 56.06%); format: functional, cell-based; summary of the method: as §5
# [21] = Cell cycle arrest in human NTUB1 cells assessed as accumulation at sub-G1 phase at 10 uM after 24 hrs using propidium iodide staining by flow cytometry analysis (reference value: 1.96%); format: functional, cell-based; summary of the method: as §5
# [22] = Cytotoxicity against human SV-HUC1 cells at 3 to 10 uM after 72 hrs by MTT assay; format: cell-based; settings: sv-huc1, 72 h; summary of the method: as §1
# NTUB1 [23] = assay: Induction of up-regulation cyclin B1 expression in human NTUB1 cells at 20 uM after 24 hrs by Western blot analysis; format: functional, cell-based; summary of the method: as §4
# [24] = Cytotoxicity against human NTUB1 cells assessed as cell viability at 10 uM after 72 hrs by MTT assay relative to control in presence of 1 mM of NAC; format: functional; summary of the method: as §3
# NTUB1 [25] = assay: Induction of ROS production in human NTUB1 cells using H2DCFDA staining at 20 uM after 24 hrs by flow cytometry analysis in presence of 1 mM of NAC; format: functional, cell-based
# NTUB1 [26] = assay: Increase of p53 protein expression in human NTUB1 cells at 10 to 20 uM after 24 hrs by Western blot analysis; format: functional, cell-based; summary of the method: as §4
# [27] = Cytotoxicity against human NTUB1 cells assessed as cell viability at 20 uM after 72 hrs by MTT assay relative to control; format: functional; settings: NTUB1, 72 h, read-out: Activity; summary of the method: as §1
# [28] = Cell cycle arrest in human NTUB1 cells assessed as accumulation at G2/M phase at 10 uM after 24 hrs using propidium iodide staining by flow cytometry analysis (reference value: 18.61%); format: functional, cell-based; summary of the method: as §5
# [29] = Cell cycle arrest in human NTUB1 cells assessed as accumulation at G1 phase at 10 uM after 24 hrs using propidium iodide staining by flow cytometry analysis (reference value: 56.06%); format: functional, cell-based; summary of the method: as §5
# [30] = Cytotoxicity against human NTUB1 cells at >30 uM after 72 hrs by MTT assay; format: functional; summary of the method: as §1
smiles,measurement,setting,value
CCNCCCOc1ccc2c(c1)C(=O)c1ccccc1C2=O,EC50,PC-3 [1],22.9 µM
same,EC50,[2],24.4 µM
O=C1c2ccccc2C(=O)c2c(O)cc(OCCCN3CCN(CCO)CC3)cc21,EC50,PC-3 [1],> 50 µM
same,inhibition (INH),[3],18.75%
same,EC50,[2],> 50 µM
same,inhibition (INH),PC-3 [4],18.54%
CC(O)CNCCCOc1cc(O)c2c(c1)C(=O)c1ccccc1C2=O (configuration not stated),EC50,PC-3 [1],9.07 µM
same,EC50,[2],12 µM
O=C1c2ccccc2C(=O)c2c(O)cc(OCCCN3CCCCC3)cc21,EC50,PC-3 [1],28.5 µM
same,EC50,[2],32.6 µM
CCNCCCOc1cc(O)c2c(c1)C(=O)c1ccccc1C2=O,EC50,PC-3 [1],> 50 µM
same,inhibition (INH),[3],23.2%
same,EC50,[2],> 50 µM
same,inhibition (INH),PC-3 [4],19.2%
CC(=O)N[C@@H](CS)C(=O)O [ACETYLCYSTEINE],Activity,NTUB1 [5],inactive
same,viability at 1000 µM,[6],96.3%
CCCNCCCOc1cc(O)c2c(c1)C(=O)c1ccccc1C2=O,EC50,PC-3 [1],14 µM
same,EC50,[2],18.9 µM
CN(CCO)CCCOc1cc(O)c2c(c1)C(=O)c1ccccc1C2=O,EC50,PC-3 [1],8.89 µM
same,EC50,[2],12.3 µM
CCOC(=O)N1CCN(CCCOc2cc(O)c3c(c2)C(=O)c2ccccc2C3=O)CC1,EC50,PC-3 [1],> 30 µM
same,inhibition (INH),PC-3 [7],12.44%
same,EC50,[2],50.9 µM
same,Activity,NTUB1 [8],Active
O=C1c2ccccc2C(=O)c2c(O)cc(OCCCN3CCCC3)cc21,viability at 10 µM,[9],57%
same,Activity,NTUB1 [10],Active
same,Activity,NTUB1 [11],Active
same,Activity,NTUB1 [12],Active
same,Activity,[13],17.1%
same,Activity,NTUB1 [14],Active
same,Activity,[15],25.3%
same,Activity,[16],21.9%
same,EC50,PC-3 [1],7.64 µM
same,Activity,[17],Active
same,EC50,[2],9.72 µM
same,Activity,[18],4.69%
same,Activity,[19],29.6%
same,Activity,[20],36.6%
same,Activity,[21],2.47%
same,Activity,[22],Non-toxic
same,Activity,NTUB1 [23],Active
same,Activity,[24],57.4%
same,Activity,NTUB1 [25],inactive
same,Activity,NTUB1 [26],Active
same,viability at 20 µM,[27],13.1%
same,Activity,[28],19.2%
same,Activity,[29],51.4%
same,Activity,NTUB1 [8],Active
CN1CCN(CCCOc2cc(O)c3c(c2)C(=O)c2ccccc2C3=O)CC1,EC50,PC-3 [1],> 50 µM
same,EC50,[2],> 30 µM
same,inhibition (INH),PC-3 [4],44.36%
same,inhibition (INH),[30],15.54%
O=C1c2ccccc2C(=O)c2c(O)cc(OCCCN3CCOCC3)cc21,EC50,PC-3 [1],17.7 µM
same,EC50,[2],20.4 µM
same,Activity,NTUB1 [8],Active
O=C1c2ccccc2C(=O)c2c(O)cc(OCCCNC3CCCCC3)cc21,EC50,PC-3 [1],9.12 µM
same,EC50,[2],8.37 µM
